The results in this text go back to ChEMBL document CHEMBL4425101, “Design, Synthesis, and Characterization of Cyclic Peptidomimetics of the Inducible Nitric Oxide Synthase Binding Epitope That Disrupt the Protein-Protein Interaction Involving SPRY Domain-Containing Suppressor of Cytokine Signaling Box Protein (SPSB) 2 and Inducible Nitric Oxide Synthase” (J Med Chem, 2016).

The target of assay [1] is T1, SPRY domain-containing SOCS box protein 2 (Mus musculus) (UniProt O88838).
T1 sequence (whole entry): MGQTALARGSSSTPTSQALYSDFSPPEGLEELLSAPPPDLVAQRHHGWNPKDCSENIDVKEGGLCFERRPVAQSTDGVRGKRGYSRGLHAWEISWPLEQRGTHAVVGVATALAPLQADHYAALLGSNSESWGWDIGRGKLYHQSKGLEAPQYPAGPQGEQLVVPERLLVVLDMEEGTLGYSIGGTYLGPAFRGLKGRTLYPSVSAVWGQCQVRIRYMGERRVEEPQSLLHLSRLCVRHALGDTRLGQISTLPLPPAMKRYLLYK
Description: Binding affinity to mouse 5-F-Trp-SPSB2 assessed as downward shift of Trp207 residue resonance at protein to compound molar ratio of 1:5 by 19F-NMR spectroscopy. The method in brief:
(§1)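 19F NMR of 5F-Trp-labelled SPSB2 with added peptidomimetic, recorded at 30 °C and 564 MHz on a cryoprobe tuned to 19F.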

The species entered for a further assay is Mus musculus. Description: Inhibition of recombinant GST-tagged mouse SPSB2 (12 to 224 residues) expressed in Escherichia coli BL21 (DE3)/ full length iNOS (unknown origin) interaction in LPS/IFN-gamma-stimulated mouse BMDM assessed as reduction in iNOS level preincubated for 2 hrs measured after 1 hr by Western blot analysis. In short, it runs like this:
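Lysates of cultured murine BMDM incubated 2 h with 2.5 μg/mL GST-SPSB2 SPRY domain or GST alone, with or without 10 μM peptidomimetic. Then 1 h with glutathione Sepharose beads to pull down the complex. Bound iNOS detected by reducing SDS-PAGE, anti-iNOS immunoblot and ECL. Membrane reprobed with anti-GST to check loading.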

In assay [2] the target is T1, SPRY domain-containing SOCS box protein 2 (Mus musculus). Description: Binding affinity to recombinant GST-tagged mouse SPSB2 (12 to 224 residues) expressed in Escherichia coli BL21 (DE3) assessed as dissociation rate by SPR analysis. The method in brief:
(§2)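 SPSB2 amine-coupled to a CM5 sensor chip. Peptidomimetics flowed over at increasing concentrations in running buffer (10 mM HEPES, 150 mM NaCl, 3 mM EDTA, 0.05% Tween 20, pH 7.4) at 25 °C. Sensorgrams fitted to a single-site binding model.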
For orientation: Surface plasmon resonance follows binding to a sensor surface in real time, without labels.

The target is the same in assay [3]. Description: Binding affinity to recombinant GST-tagged mouse SPSB2 (12 to 224 residues) expressed in Escherichia coli BL21 (DE3) assessed as association rate by SPR analysis. The method in brief: as §2
Assay [4] shares this target. Description: Ratio of Kd for recombinant GST-tagged mouse SPSB2 (12 to 224 residues) expressed in Escherichia coli BL21 (DE3) by ITC method to Kd for recombinant GST-tagged mouse SPSB2 (12 to 224 residues) expressed in Escherichia coli BL21 by SPR analysis. Background: ITC needs no label: the signal is the heat of the interaction.
Assay [5] has the same target. Description: Potency index, ratio of Ac-DINNNNH2 Kd to compound Kd for recombinant GST-tagged mouse SPSB2 (12 to 224 residues) expressed in Escherichia coli BL21 (DE3) by SPR analysis.
Assay [6] has as its target T2, SPRY domain-containing SOCS box protein 2 (Mus musculus, UniProt O88838).
T2 sequence (O88838 whole entry): T1 sequence (whole entry)
Description: Binding affinity to recombinant GST-tagged mouse SPSB2 (12 to 224 residues) expressed in Escherichia coli BL21 (DE3) by SPR analysis. The method in brief: as §2

Assay [7] concerns the target T2, SPRY domain-containing SOCS box protein 2. Description: Binding affinity to recombinant GST-tagged mouse SPSB2 (12 to 224 residues) expressed in Escherichia coli BL21 (DE3) by ITC method. In short, it runs like this:
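ITC at 25 °C in 50 mM phosphate pH 7.4, 150 mM NaCl. Cell held 50 μM SPSB2, buffer-exchanged on a PD-10 column; syringe held compound from a 5 mM stock. Stirred at 1000 rpm. One 0.2 μL injection, then 29 injections of 1 μL. KD and ΔH from a nonlinear least-squares fit to a one-set-of-sites (1:1) model.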

The target in assay [8] is T1, SPRY domain-containing SOCS box protein 2 (Mus musculus). Description: Binding affinity to mouse 5-F-Trp-SPSB2 assessed as induction of sharpening of Trp207 resonance by measuring increase in peak height at protein to compound molar ratio of 1:5 by 19F-NMR spectroscopy. In short, it runs like this: as §1

The source made the active and inactive calls. The rule behind the calls is not given here. Where a SMILES comes first, the peptide text is derived from it. Bridges are numbered along the chain shown (N, C = ends).

For `CC[C@H](C)[C@@H]1NC(=O)[C@@H](CC(=O)O)OCc2ccccc2NC(=O)[C@H](CC(N)=O)NC(=O)[C@H](CC(N)=O)NC(=O)[C@@H](CC(N)=O)NC1=O`, the result in assay [1] was Active. Besides, the “Inhibition of SPSB2-iNOS interaction (qualitative)” value (from here on “Inhibition”) in the assay filed under Mus musculus was “Active”. Also, the K was found to be 2 ×10⁻² /s in assay [2] and 8.6 ×10⁵ /M/s in assay [3]. Further, the Ratio in assay [4] is 1.5; in assay [5], 10.

For `CC[C@H](C)[C@@H]1NC(=O)[C@@H](CC(=O)O)OCC(=O)N(C)NC(=O)[C@H](CC(N)=O)NC(=O)[C@H](CC(N)=O)NC(=O)[C@@H](CC(N)=O)NC1=O`, the result in [1] was Active. Further, the “Inhibition” value in the assay filed under Mus musculus is “Active”. Moreover, the figures for the K in assay [2] and in [3] were 8 ×10⁻² /s and 11.9 ×10⁵ /M/s, respectively.

`CC[C@H](C)[C@@H]1NC(=O)[C@@H](CC(=O)O)OCc2ccccc2NC(=O)[C@H](CC(N)=O)NC(=O)[C@H](CC(N)=O)NC(=O)[C@H](CC(N)=O)NC1=O`: the dissociation constant (Kd) (usually the equilibrium constant for the complex coming apart) is 29 nM in assay [6] and 45 nM in [7].

As for `CC[C@@H](C)[C@@H]1NC(=O)[C@H](CC(=O)O)OCCNC(=O)[C@@H](CC(N)=O)NC(=O)[C@@H](CC(N)=O)NC(=O)[C@@H](CC(N)=O)NC1=O`, in assay [1], the result was inactive. Besides, in the assay listed under Mus musculus, the “Inhibition” value was “Active”. Further, the K was found to be 26 ×10⁻² /s in assay [2] and 4.7 ×10⁵ /M/s in [3]. The Activity in [8] was determined as 25%.

For `CC[C@H](C)[C@@H]1NC(=O)[C@@H](CC(=O)O)OCC(=O)N(C)NC(=O)[C@H](CC(N)=O)NC(=O)[C@H](CC(N)=O)NC(=O)[C@H](CC(N)=O)NC1=O`, the results for the Kd in assay [6] and in assay [7] were 99 nM and 83 nM, respectively.

With `CC[C@H](C)[C@@H]1NC(=O)[C@@H](CC(=O)O)NC(=O)c2ccccc2NC(=O)[C@H](CC(N)=O)NC(=O)[C@H](CC(N)=O)NC(=O)[C@@H](CC(N)=O)NC1=O`, in assay [1], the result was Active. Besides, the “Inhibition” value in the assay listed under Mus musculus is “Active”. Moreover, the figures for the K in assay [2] and in [3] were 6 ×10⁻² /s and 11 ×10⁵ /M/s, respectively.

For H-KEEKDINNNVKKT-OH, in [7], the dissociation constant Kd came out at 13 nM.

For `CC[C@H](C)[C@@H]1NC(=O)[C@H](CC(=O)O)OCCNC(=O)[C@H](CC(N)=O)NC(=O)[C@H](CC(N)=O)NC(=O)[C@H](CC(N)=O)NC1=O`, the dissociation constant (Kd) in [6] was determined as 465 nM; in assay [7] it was 442 nM.

Turning to `CC[C@H](C)[C@@H]1NC(=O)[C@H](CC(=O)O)NC(=O)c2ccccc2NC(=O)[C@H](CC(N)=O)NC(=O)[C@H](CC(N)=O)NC(=O)[C@H](CC(N)=O)NC1=O`, the equilibrium dissociation constant (Kd) in assay [6] worked out at 54 nM; in assay [7] it was 49 nM.

In the case of `CC[C@H](C)[C@@H]1NC(=O)[C@H](CC(=O)O)NC(=O)[C@H](C(C)C)NC(=O)[C@@H](NC(C)=O)CSSC[C@@H](C(N)=O)NC(=O)[C@H](CC(N)=O)NC(=O)[C@H](CC(N)=O)NC(=O)[C@H](CC(N)=O)NC1=O` (Ac-CVDINNNC-NH2; disulfide 1-8), the result in assay [1] was Active.
